pIC50: −log10 of the molar value.
Columns and labels:
[1] = molecular target: T1, Angiotensin-converting enzyme (Oryctolagus cuniculus, UniProt P12822); assay: Tested in vitro for its inhibitory activity against angiotensin converting enzyme
T1 sequence (P12822 whole entry): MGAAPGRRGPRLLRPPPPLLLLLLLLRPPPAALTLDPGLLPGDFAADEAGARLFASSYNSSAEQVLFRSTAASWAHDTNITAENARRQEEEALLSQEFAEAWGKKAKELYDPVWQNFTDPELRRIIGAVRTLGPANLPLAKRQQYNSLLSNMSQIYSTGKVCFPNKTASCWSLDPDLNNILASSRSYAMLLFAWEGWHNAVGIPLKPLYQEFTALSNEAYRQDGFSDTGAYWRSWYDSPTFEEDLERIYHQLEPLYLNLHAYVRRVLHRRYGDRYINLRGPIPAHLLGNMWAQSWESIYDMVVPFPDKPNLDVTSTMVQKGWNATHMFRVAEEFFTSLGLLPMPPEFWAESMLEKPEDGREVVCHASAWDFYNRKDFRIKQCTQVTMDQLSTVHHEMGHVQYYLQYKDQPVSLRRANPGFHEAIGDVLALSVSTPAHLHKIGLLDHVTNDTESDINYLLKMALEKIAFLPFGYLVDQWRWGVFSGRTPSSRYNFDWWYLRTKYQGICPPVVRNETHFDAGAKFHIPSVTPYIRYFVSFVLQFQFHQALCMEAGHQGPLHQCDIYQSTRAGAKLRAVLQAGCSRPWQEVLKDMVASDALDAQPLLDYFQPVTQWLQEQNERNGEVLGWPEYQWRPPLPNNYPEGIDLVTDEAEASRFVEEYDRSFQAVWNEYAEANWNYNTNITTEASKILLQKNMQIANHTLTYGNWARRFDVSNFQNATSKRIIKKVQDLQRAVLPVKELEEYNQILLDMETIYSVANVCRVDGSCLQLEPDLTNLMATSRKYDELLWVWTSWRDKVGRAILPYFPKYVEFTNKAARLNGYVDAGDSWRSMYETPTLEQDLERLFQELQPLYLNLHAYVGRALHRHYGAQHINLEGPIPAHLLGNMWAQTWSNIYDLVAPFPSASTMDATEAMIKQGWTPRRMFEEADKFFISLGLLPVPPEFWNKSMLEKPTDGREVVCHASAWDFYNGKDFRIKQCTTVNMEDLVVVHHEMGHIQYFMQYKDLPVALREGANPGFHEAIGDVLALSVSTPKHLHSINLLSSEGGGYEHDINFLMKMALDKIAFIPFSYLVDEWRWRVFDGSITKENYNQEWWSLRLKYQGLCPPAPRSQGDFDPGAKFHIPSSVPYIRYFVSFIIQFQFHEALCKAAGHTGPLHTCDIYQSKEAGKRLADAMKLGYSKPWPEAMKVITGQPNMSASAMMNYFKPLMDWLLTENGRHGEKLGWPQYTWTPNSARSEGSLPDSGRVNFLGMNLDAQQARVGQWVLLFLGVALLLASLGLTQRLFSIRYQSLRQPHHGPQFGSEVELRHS

Neprilysin = molecular target: T2, Neprilysin (Oryctolagus cuniculus, UniProt P08049); assay: In vitro inhibitory activity against neutral endopeptidase (NEP)
T2 sequence (P08049 whole entry): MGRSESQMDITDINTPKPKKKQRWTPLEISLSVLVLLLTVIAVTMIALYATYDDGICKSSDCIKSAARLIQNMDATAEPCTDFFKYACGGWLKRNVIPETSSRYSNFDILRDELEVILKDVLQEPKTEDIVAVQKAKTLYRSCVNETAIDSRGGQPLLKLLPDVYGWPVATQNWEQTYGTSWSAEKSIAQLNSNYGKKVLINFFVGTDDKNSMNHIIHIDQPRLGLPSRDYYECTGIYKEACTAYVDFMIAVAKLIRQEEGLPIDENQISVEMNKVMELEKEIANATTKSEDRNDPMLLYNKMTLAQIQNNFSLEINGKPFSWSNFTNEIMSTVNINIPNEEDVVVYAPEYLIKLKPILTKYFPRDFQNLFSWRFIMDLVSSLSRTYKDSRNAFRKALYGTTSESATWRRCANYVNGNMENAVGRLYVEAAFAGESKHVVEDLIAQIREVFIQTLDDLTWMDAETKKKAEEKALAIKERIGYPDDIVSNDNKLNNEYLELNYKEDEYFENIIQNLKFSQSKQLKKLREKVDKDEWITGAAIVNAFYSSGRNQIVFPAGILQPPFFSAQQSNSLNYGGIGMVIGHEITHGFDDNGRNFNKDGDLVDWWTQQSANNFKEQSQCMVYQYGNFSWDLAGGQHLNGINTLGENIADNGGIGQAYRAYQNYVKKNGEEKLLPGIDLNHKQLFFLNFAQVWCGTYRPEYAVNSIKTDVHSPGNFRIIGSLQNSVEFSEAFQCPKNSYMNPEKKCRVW
Summary of the method: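 Purified rabbit kidney NEP (EC 24.11) was the enzyme source, with [³H]Leu-enkephalin as the substrate.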

Rattus norvegicus [2] = assay: In vivo potentiation of ANF induced hypotension in rat, following subcutaneous dose of 30 mg/kg; type: functional
Summary of the method: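 Conscious male SHR (270–300 g) had caudal artery and jugular vein cannulae placed under ether. After at least 90 min of stabilization, ANF 103-125 or 99-126 was given as an iv bolus at a submaximal dose. 60–90 min later, drug or vehicle (0.2% aqueous methylcellulose with 20% Tris-HCl) was given sc. ANF was repeated 15 min after dosing, and the response was compared with vehicle controls. Values are means of four or more animals.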

Rattus norvegicus [3] = assay: Tested for in vivo Antihypertensive activity in DOCA rat by giving peroral dose of 30 mg/kg; type: functional; conditions: route oral
Summary of the method: (§1)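 Male Sprague-Dawley rats (100–150 g) had DOCA-Na hypertension induced and were used 17–21 days later if mean BP was >150 mmHg. Rats were not fasted. Mean BP was recorded after 90-min equilibration. Dosing was sc in TRIS buffer (2 mL/kg) or po in 0.4% aqueous methylcellulose (4 mL/kg). The maximum BP fall over 4 h versus vehicle controls was taken, averaged over four or more animals.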

Rattus norvegicus [4] = assay: Tested for in vivo Antihypertensive activity in DOCA rat by giving peroral dose of 10 mg/kg; type: functional; conditions: route oral; summary of the method: as §1

SMILES	pIC50 [1]	pIC50 (Neprilysin)	Delta blood pressure (Rattus norvegicus [2])	Delta blood pressure (Rattus norvegicus [3])	Delta blood pressure (Rattus norvegicus [4])
CSCC[C@@H](NC(=O)[C@@H](CS)Cc1ccccc1)C(=O)O	7.46	8.19	23 mmHg	–	31 mmHg
CSCC[C@@H](NC(=O)[C@H](CSC(C)=O)Cc1ccccc1)C(N)=O	–	–	27 mmHg	–	–
CSCC[C@@H](NC(=O)C(CSC(C)=O)Cc1ccccc1)C(=O)NCCO (some centres not stated)	–	–	25 mmHg	–	24 mmHg
CC(=O)SC[C@@H](Cc1ccccc1)C(=O)N[C@H](CSCc1ccc(C)cc1)C(N)=O	–	–	12 mmHg	–	29 mmHg
Cc1ccc(CSC[C@@H](NC(=O)[C@H](CS)Cc2ccc3ccccc3c2)C(=O)O)cc1	–	–	0 mmHg	–	–
CSCC[C@@H](NC(=O)[C@@H](CS)Cc1ccccc1)C(N)=O	< 6.00	7.12	26 mmHg	–	–
CSCC[C@@H](NC(=O)C(CSC(C)=O)Cc1ccccc1)C(=O)N1CCOCC1 (some centres not stated)	–	< 6.52	24 mmHg	–	20 mmHg
CCCC(CS)C(=O)N[C@H](CCSC)C(=O)O (some centres not stated)	< 6.00	8.60	–	–	–
CSCC[C@@H](NC(=O)[C@@H](CS)CCc1ccccc1)C(=O)O	6.82	7.22	–	–	18 mmHg
CCOC(=O)CNC(=O)[C@@H](CCSC)NC(=O)C(CSC(C)=O)Cc1ccccc1 (some centres not stated)	–	< 6.52	–	–	0 mmHg

More lines, main results first:

pIC50 [1]	pIC50 (Neprilysin)	SMILES	Delta blood pressure (Rattus norvegicus [2])	Delta blood pressure (Rattus norvegicus [3])	Delta blood pressure (Rattus norvegicus [4])
< 6.00	6.54	Cc1ccc(CSC[C@@H](NC(=O)[C@H](CS)Cc2ccc(-c3ccccc3)cc2)C(=O)O)cc1	0 mmHg	–	–
6.74	6.74	Cc1ccc(CSC[C@@H](NC(=O)[C@@H](CS)Cc2ccc(-c3ccccc3)cc2)C(=O)O)cc1	0 mmHg	19 mmHg	–
6.34	< 6.52	Cc1ccc(CSC[C@@H](NC(=O)[C@@H](CS)Cc2ccc3ccccc3c2)C(=O)O)cc1	0 mmHg	–	–
6.77	7.31	CC(C)(C)SC[C@@H](NC(=O)[C@@H](CS)Cc1ccccc1)C(=O)O	25 mmHg	17 mmHg	–
7.11	8.82	CSC[C@@H](NC(=O)[C@@H](CS)Cc1ccccc1)C(=O)O	30 mmHg	0 mmHg	–
–	< 6.52	Cc1ccc(CSC[C@@H](NC(=O)[C@@H](CS)Cc2ccccc2)C(N)=O)cc1	0 mmHg	–	–
< 6.00	6.27	Cc1ccc(CSC[C@@H](NC(=O)[C@H](CS)Cc2ccccc2)C(=O)O)cc1C	0 mmHg	–	–
7.02	8.70	COc1ccc(CSC[C@@H](NC(=O)[C@@H](CS)Cc2ccccc2)C(=O)O)cc1	–	28 mmHg	–
< 6.00	6.83	O=C(N[C@H](CSCc1ccccc1)C(=O)O)[C@H](CS)Cc1ccc(Cl)cc1	0 mmHg	–	–

From ChEMBL document CHEMBL1127600, “Mercaptoacyl amino acid inhibitors of atriopeptidase. 1. Structure-activity relationship studies of methionine and S-alkylcysteine derivatives” (J Med Chem, 1994)
